Reference: ChEMBL document CHEMBL4038284, “Synthesis of novel quinoline-based 4,5-dihydro-1H-pyrazoles as potential anticancer, antifungal, antibacterial and antiprotozoal agents” (Eur J Med Chem, 2017)
≈ marks a conversion by molar mass, not a printed value.

How the values were obtained:
Klebsiella pneumoniae [1] = assay: Antibacterial activity against ESBL positive Klebsiella pneumoniae ATCC 700603 after 24 hrs by resazurin dye based microdilution assay; type: functional; conditions: Klebsiella pneumoniae, 700603, 24 h
Procedure, shortened: (§1)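 MIC taken as the lowest concentration giving visible inhibition and/or by resazurin (1 mg/mL). Gentamicin was the control. Run in duplicate, repeated at least three times.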

Klebsiella pneumoniae [2] = assay: Antibacterial activity against carbapenemase positive Klebsiella pneumoniae BAA 1705 after 24 hrs by resazurin dye based microdilution assay; type: functional; conditions: BAA 1705, 24 h; procedure, shortened: as §1
Leishmania panamensis = assay: Antileshmanial activity against EpiR/GFP fused Leishmania panamensis MHOM/CO/87/UA140 intracellular amastigotes infected in human […] cells after 72 hrs by flow cytometric method; type: functional, cell-based; conditions: MHOM/CO/87/UA140, 72 h
Procedure, shortened: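 PMA-treated U-937 cells (3 × 10^5 cells/mL) infected with stationary-phase GFP L. panamensis promastigotes (15:1), 3 h at 34 °C, then washed. After 24 h, compounds added at 50, 12.5, 3.125 and 0.78 µg/mL for 72 h at 37 °C. EC50 by Probit; triplicate, two experiments.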

Candida albicans [3] = assay: Antifungal activity against Candida albicans ATCC 10231 incubated for 48 hrs under dark condition by broth microdilution method; type: functional; conditions: ATCC 10231, 48 h
Procedure, shortened: (§2)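 CLSI M27-A3 broth microdilution in RPMI-1640, DMSO ≤1%, compounds at 250-0.98 µg/mL final. Inoculum 1-5 × 10^3 CFU/mL. Incubated 48 h at 30 °C in a moist dark chamber, read at OD405. MIC80 and MIC50 taken from % inhibition dose-response curves (mean ± SEM, triplicate). Amphotericin B was the positive control.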

Cryptococcus neoformans [4] = assay: Antifungal activity against Cryptococcus neoformans ATCC 32264 incubated for 48 hrs under dark condition by broth microdilution method; type: functional; conditions: ATCC 32264, 48 h; procedure, shortened: as §2
Candida albicans [5] = assay: Growth inhibition of Candida albicans ATCC 10231 at 250 ug/ml incubated for 48 hrs under dark condition by broth microdilution method relative to control; type: functional; conditions: ATCC 10231, 48 h, read-out: GI
Procedure, shortened: (§3)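 CLSI M27-A3 broth microdilution in RPMI-1640, DMSO ≤1%. Inoculum 1-5 × 10^3 CFU/mL. Incubated 48 h at 30 °C, dark. % inhibition = 100 − (OD405 test − sterility control)/(OD405 growth control − sterility control), with growth and sterility control wells. Triplicate.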

Candida albicans [6] = assay: Growth inhibition of Candida albicans ATCC 10231 at 125 ug/ml incubated for 48 hrs under dark condition by broth microdilution method relative to control; type: functional; conditions: ATCC 10231, 48 h, read-out: GI; procedure, shortened: as §3
Candida albicans [7] = assay: Growth inhibition of Candida albicans ATCC 10231 at 62.5 ug/ml incubated for 48 hrs under dark condition by broth microdilution method relative to control; type: functional; conditions: ATCC 10231, 48 h, read-out: GI; procedure, shortened: as §3
Candida albicans [8] = assay: Growth inhibition of Candida albicans ATCC 10231 at 31.25 ug/ml incubated for 48 hrs under dark condition by broth microdilution method relative to control; type: functional; conditions: ATCC 10231, 48 h, read-out: GI; procedure, shortened: as §3
Candida albicans [9] = assay: Growth inhibition of Candida albicans ATCC 10231 at 15.62 ug/ml incubated for 48 hrs under dark condition by broth microdilution method relative to control; type: functional; conditions: ATCC 10231, 48 h, read-out: GI; procedure, shortened: as §3
Candida albicans [10] = assay: Growth inhibition of Candida albicans ATCC 10231 at 7.8 ug/ml incubated for 48 hrs under dark condition by broth microdilution method relative to control; type: functional; conditions: ATCC 10231, 48 h, read-out: GI; procedure, shortened: as §3
Candida albicans [11] = assay: Growth inhibition of Candida albicans ATCC 10231 at 3.4 ug/ml incubated for 48 hrs under dark condition by broth microdilution method relative to control; type: functional; conditions: ATCC 10231, 48 h, read-out: GI
Cryptococcus neoformans [12] = assay: Growth inhibition of Cryptococcus neoformans ATCC 32264 at 250 ug/ml incubated for 48 hrs under dark condition by broth microdilution method relative to control; type: functional; conditions: ATCC 32264, 48 h, read-out: GI; procedure, shortened: as §3
Cryptococcus neoformans [13] = assay: Growth inhibition of Cryptococcus neoformans ATCC 32264 at 125 ug/ml incubated for 48 hrs under dark condition by broth microdilution method relative to control; type: functional; conditions: ATCC 32264, 48 h, read-out: GI; procedure, shortened: as §3
Cryptococcus neoformans [14] = assay: Growth inhibition of Cryptococcus neoformans ATCC 32264 at 62.5 ug/ml incubated for 48 hrs under dark condition by broth microdilution method relative to control; type: functional; conditions: ATCC 32264, 48 h, read-out: GI; procedure, shortened: as §3
Cryptococcus neoformans [15] = assay: Growth inhibition of Cryptococcus neoformans ATCC 32264 at 31.25 ug/ml incubated for 48 hrs under dark condition by broth microdilution method relative to control; type: functional; conditions: ATCC 32264, 48 h, read-out: GI; procedure, shortened: as §3
Cryptococcus neoformans [16] = assay: Growth inhibition of Cryptococcus neoformans ATCC 32264 at 15.62 ug/ml incubated for 48 hrs under dark condition by broth microdilution method relative to control; type: functional; conditions: ATCC 32264, 48 h, read-out: GI; procedure, shortened: as §3
Cryptococcus neoformans [17] = assay: Growth inhibition of Cryptococcus neoformans ATCC 32264 at 7.8 ug/ml incubated for 48 hrs under dark condition by broth microdilution method relative to control; type: functional; conditions: ATCC 32264, 48 h, read-out: GI; procedure, shortened: as §3
Cryptococcus neoformans [18] = assay: Growth inhibition of Cryptococcus neoformans ATCC 32264 at 3.4 ug/ml incubated for 48 hrs under dark condition by broth microdilution method relative to control; type: functional; conditions: ATCC 32264, 48 h, read-out: GI
Staphylococcus aureus [19] = assay: Antibacterial activity against methicillin-sensitive Staphylococcus aureus ATCC 25923 after 24 hrs by resazurin dye based microdilution assay; type: functional; conditions: ATCC 25923, 24 h; procedure, shortened: as §1
Staphylococcus aureus [20] = assay: Antibacterial activity against methicillin-resistant Staphylococcus aureus ATCC 43300 after 24 hrs by resazurin dye based microdilution assay; type: functional; conditions: ATCC 43300, 24 h
Procedure, shortened: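 Broth microdilution in Mueller Hinton broth, inoculum 5 × 10^5 – 8 × 10^5. Compound stocks diluted in MHB with 5% DMSO and 0.1% Tween 80. Incubation 24 h at 35-37 °C. MIC is the lowest concentration with visible growth inhibition and/or by resazurin (1 mg/mL) read-out. Gentamicin as control. Run in duplicate, replicated at least three times.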

Staphylococcus aureus [21] = assay: Antibacterial activity against vancomycin-intermediate Staphylococcus aureus after 24 hrs by resazurin dye based microdilution assay; type: functional; procedure, shortened: as §1
Escherichia coli = assay: Antibacterial activity against Escherichia coli ATCC 25922 after 24 hrs by resazurin dye based microdilution assay; type: functional; conditions: ATCC 25922, 24 h; procedure, shortened: as §1
Pseudomonas aeruginosa = assay: Antibacterial activity against Pseudomonas aeruginosa ATCC 27853 after 24 hrs by resazurin dye based microdilution assay; type: functional; conditions: ATCC 27853, 24 h; procedure, shortened: as §1
Neisseria gonorrhoeae = assay: Antibacterial activity against beta lactamase positive Neisseria gonorrhoeae ATCC 31426 by oxidase test; type: functional
Procedure, shortened: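 Agar dilution MIC on GC agar with 1% isovitalex containing increasing compound concentrations. Plates inoculated with about 1×10^4 CFU (5 µL). MIC is the lowest concentration that inhibited growth, with growth confirmed by oxidase test. Run in duplicate, repeated at least three times.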

Plasmodium falciparum = assay: Antiplasmodial activity against chloroquine-sensitive Plasmodium falciparum 3D7 assessed as reduction in parasitic LDH activity after 48 hrs by Malstat reagent based […] method; type: functional; conditions: 3D7, 48 h
Procedure, shortened: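 Unsynchronized P. falciparum 3D7 at 0.5% parasitemia and 1% hematocrit in RPMI with 3% Albumax II. Exposed to 100, 25, 6.25 and 1.56 µg/mL for 48 h at 37 °C under 90% N2/5% CO2/5% O2. After three freeze-thaw cycles, LDH measured with Malstat and NBT/PES, 1 h in the dark, read at 650 nm. IC50 by Probit; triplicate, ≥2 experiments.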

U-937 = assay: Cytotoxicity against human U937 cells after 72 hrs by MTT assay; type: cell-based; conditions: u-937, 72 h
Procedure, shortened: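 Exponentially growing U-937 at 1 × 10^5 cells/mL in RPMI-1640 with 10% FBS were exposed to 200, 50, 12.5 and 3.125 µg/mL for 72 h at 37 °C, 5% CO2. MTT for 3 h, stopped with isopropanol/SDS, formazan read at 570 nm, blank-corrected. LC50 by Probit from % viability against untreated cells. Triplicate, at least two independent experiments.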

Trypanosoma cruzi = assay: Antitrypanosomal activity against Trypanosoma cruzi Tulahuen intracellular amastigote harboring LacZ infected in human U937 cells after 72 hrs by CPRG/Nonidet reagent based spectrophotometric method; type: functional, cell-based; conditions: U-937, 72 h
Procedure, shortened: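 U-937 cells at 2.5 × 10^5 cells/mL in RPMI-1640 with 10% serum and 0.1 µg/mL PMA were infected with β-galactosidase-transfected Tulahuen epimastigotes at 5 parasites per cell. Infected cells were exposed to 50, 12.5, 3.125 and 0.78 µg/mL for 72 h. CPRG (100 uM) and 0.1% Nonidet P-40 were added for 3 h, read at 570 nm. EC50 by Probit. Triplicate, at least two experiments; benznidazole as reference.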

`CC(=O)N1N=C(c2ccc(Cl)cc2)CC1c1cccc(Nc2ccnc3cc(Cl)ccc23)c1` (stereo not given) showed an MIC (Klebsiella pneumoniae [1]) of over 1000 µg/mL, an MIC (Klebsiella pneumoniae [2]) of over 1000 µg/mL and an EC50 (Leishmania panamensis) of 5.53 µg/mL (≈ 11.6 µM). It also gave an MIC50 (Candida albicans [3]) of at least 250 µg/mL, an MIC80 (Candida albicans [3]) of at least 250 µg/mL and an MIC50 (Cryptococcus neoformans [4]) of 125 µg/mL (≈ 263 µM). For the same compound, the MIC80 (Cryptococcus neoformans [4]) was 250 µg/mL (≈ 526 µM), the inhibition of growth at 250 µg/mL (Candida albicans [5]) was 40.9% and the inhibition of growth at 125 µg/mL (Candida albicans [6]) was 38.8%. The inhibition of growth at 62.5 µg/mL (Candida albicans [7]) was 22.5%, the inhibition of growth at 31.25 µg/mL (Candida albicans [8]) was 21.6% and the inhibition of growth at 15.62 µg/mL (Candida albicans [9]) was 20%. For the same compound, the inhibition of growth at 7.8 µg/mL (Candida albicans [10]) was 19.6%, the inhibition of growth at 3.4 µg/mL (Candida albicans [11]) was 14.7% and the inhibition of growth at 250 µg/mL (Cryptococcus neoformans [12]) was 100%. The inhibition of growth at 125 µg/mL (Cryptococcus neoformans [13]) was 53.4%, the inhibition of growth at 62.5 µg/mL (Cryptococcus neoformans [14]) was 32.2% and the inhibition of growth at 31.25 µg/mL (Cryptococcus neoformans [15]) was 28.1%. It also gave an inhibition of growth at 15.62 µg/mL (Cryptococcus neoformans [16]) of 18.7%, an inhibition of growth at 7.8 µg/mL (Cryptococcus neoformans [17]) of 26.7% and an inhibition of growth at 3.4 µg/mL (Cryptococcus neoformans [18]) of 11.1%. It also gave an MIC (Staphylococcus aureus [19]) of over 1000 µg/mL, an MIC (Staphylococcus aureus [20]) of over 1000 µg/mL and an MIC (Staphylococcus aureus [21]) of over 1000 µg/mL. For the same compound, the MIC (Escherichia coli) was over 1000 µg/mL, the MIC (Pseudomonas aeruginosa) was over 1000 µg/mL and the MIC (Neisseria gonorrhoeae) was over 1000 µg/mL. For the same compound, the EC50 (Plasmodium falciparum) was 26.3 µg/mL (≈ 55.4 µM), the LC50 (U-937) was 17 µg/mL (≈ 35.8 µM) and the EC50 (Trypanosoma cruzi) was 6.57 µg/mL (≈ 13.8 µM).
